These results are taken from ChEMBL document CHEMBL1125034, “Design and synthesis of 4H-3,1-benzoxazin-4-ones as potent alternate substrate inhibitors of human leukocyte elastase” (J Med Chem, 1990).

The target of data set [1] is T1, Neutrophil elastase (Homo sapiens) (UniProt P08246).
T1 sequence (whole entry): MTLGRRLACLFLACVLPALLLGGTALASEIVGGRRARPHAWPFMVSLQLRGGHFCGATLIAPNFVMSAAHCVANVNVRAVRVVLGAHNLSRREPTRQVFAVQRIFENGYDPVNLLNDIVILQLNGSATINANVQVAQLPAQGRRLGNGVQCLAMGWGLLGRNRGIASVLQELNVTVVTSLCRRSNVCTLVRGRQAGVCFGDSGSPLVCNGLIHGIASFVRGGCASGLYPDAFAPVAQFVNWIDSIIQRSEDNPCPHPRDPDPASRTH
The experiment in a line: Component deacylation rate constant for interaction with human leukocyte elastase.

The target in data set [2] is T1, Neutrophil elastase (Homo sapiens). The experiment in a line: Component acylation rate constant for interaction with human leukocyte elastase.
The nature of data set [3]: Partition coefficient (logD7.4). It counts as physicochemical. Particulars: octanol/water, pH 7.4.
Data set [4] is described as follows: Alkaline hydrolysis rate of the compound. The data set is classed as ADME. Put shortly: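 Alkaline hydrolysis rate constants measured at several pH values at 25 °C. Loss of the long-wavelength UV chromophore (λmax typically 300-345 nm) was followed by spectrophotometer.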
For data set [5], the target named is T2, Neutrophil elastase (Homo sapiens, UniProt P08246).
T2 sequence (P08246 whole entry): T1 sequence (whole entry)
The experiment in a line: Inhibition of human leukocyte elastase.

In data set [1], `Cc1cccc2nc(C(F)(F)F)oc(=O)c12` came in with a Log koff of -2.43. For the same molecule, in data set [2], the Log kon was 5.11. Further, the logD (as a rule, lipophilicity at a set pH, counting ionised and neutral species) in data set [3] amounted to 2.9. Besides, the “Log kOH-” value in data set [4] amounted to 3.14. Further, the affinity in data set [5], expressed as Ki, was 28.8 nM.
The like results for `NC(=O)[C@H](Cc1ccccc1)NC(=O)[C@@H]1CCCN1c1nc2ccccc2c(=O)o1` were, in that order, -3.27, 4.16, 1.2, 1.23 and 37.2 nM.
On to `CC(C)Nc1nc2ccccc2c(=O)o1`, for which the Log koff in data set [1] is -2.51. Besides, in data set [2], the Log kon amounted to 4.77. In addition, the logD in data set [3] was found to be 2.4. In addition, in data set [4], the “Log kOH-” value was 1.21.
With `CC(C)C[C@H](NC(=O)C1CCCN1c1nc2ccccc2c(=O)o1)C(N)=O` (stereo partly specified), in data set [1], the Log koff is -3.49. The Log kon in data set [2] came out at 4.18. Moreover, in data set [3], the logD was found to be 1. Also, the “Log kOH-” value in data set [4] was found to be 1.27. Besides, the affinity in data set [5] corresponds to a Ki of 21.4 nM.
With `CCSc1nc2cccc(C)c2c(=O)o1`, in data set [1], the Log koff is -2.85. The Log kon in data set [2] was found to be 6.18. In data set [3], this molecule registered a logD of 3.6. Besides, the “Log kOH-” value in data set [4] is on record as 1.58. The affinity in data set [5] corresponds to a Ki of 0.933 nM.
Turning to `COc1cc2nc(SCc3ccccc3)oc(=O)c2cc1OC`, in data set [1], the Log koff was -1.91. This molecule also registered a Log kon in data set [2] of 3.76. In addition, the “Log kOH-” value in data set [4] was found to be 0.96. For the same molecule, the Ki (usually the dissociation constant of the complex between target and ligand, obtained from inhibition or displacement) in data set [5] was 2140 nM.
The matching figures for `COc1cc(C)c2c(=O)oc(NC(C)C)nc2c1`: -3.1, 4.32, -0.42 and 38 nM.
`CCCCNc1nc2cc(N)ccc2c(=O)o1` returned a Log koff in data set [1] of -2.74. Further, in data set [2], the Log kon turned out to be 3.45. The molecule also had a logD in data set [3] of 1.7. Also, in data set [4], the “Log kOH-” value is recorded as -0.44. The Ki in data set [5] is 646 nM.
`CCCCNc1nc2cccc(CC)c2c(=O)o1` came in with a Log koff in data set [1] of -3.27. This molecule came in with a Log kon in data set [2] of 5.11. Besides, in data set [3], the logD worked out at 3.8. The “Log kOH-” value in data set [4] came to 0.38.
For the molecule `CC(C)CN(CC(C)C)c1nc2ccccc2c(=O)o1`, in data set [1], the Log koff is -3.01. The Log kon in data set [2] turned out to be 2.18. The “Log kOH-” value in data set [4] was found to be 0.68. This molecule showed a Ki in data set [5] of 6460 nM.
The like results for `CCOC(=O)[C@H](C)Nc1nc2ccccc2c(=O)o1` were, in that order, -2.65, 3.41, 1.31 and 871 nM.
On to `CC(C)C[C@H](NC(=O)[C@@H]1CCCN1c1nc2ccccc2c(=O)o1)C(=O)NCC(N)=O`, for which the Log koff in data set [1] was -3.64. The molecule further displayed a Log kon in data set [2] of 4.04. In data set [3], this molecule gave a logD of 0.8. Besides, the “Log kOH-” value in data set [4] is 1.26. In addition, the Ki in data set [5] is 20.9 nM.
In data set [1], `COC(=O)[C@@H](CC(C)C)Nc1nc2ccccc2c(=O)o1` showed a Log koff of -2.85. The Log kon in data set [2] is 4.58. Further, the logD in data set [3] was 3.2. The “Log kOH-” value in data set [4] is on record as 1.32. The same molecule gave a Ki in data set [5] of 37.2 nM.
Take `CCCc1cccc2nc(OCC)oc(=O)c12`: the Log koff in data set [1] was -4.15. Moreover, the Log kon in data set [2] turned out to be 5.49. Also, the “Log kOH-” value in data set [4] is reported as 1.17. In addition, affinity in data set [5] was put at a Ki of 0.229 nM.
The matching figures for `O=C(c1nc2ccccc2c(=O)o1)[C@@H]1CCCN1`: -3, 2.95, 1.69 and 1120 nM.
With `CC(C)Nc1nc2cc(N(C)C)ccc2c(=O)o1`, the Log koff in data set [1] is -3.32. Further, the Log kon in data set [2] is 3. The “Log kOH-” value in data set [4] is on record as -0.74. This molecule had a Ki in data set [5] of 479 nM.
Consider `NC(=O)[C@H](Cc1ccccc1)Nc1nc2ccccc2c(=O)o1`, for which the Log koff in data set [1] is -3.42. Further, the Log kon in data set [2] was determined as 3.08. Also, in data set [4], the “Log kOH-” value is 1.26. In data set [5], this molecule gave a Ki of 316 nM.
`CNc1nc2cccc(C)c2c(=O)o1` returned a Log koff in data set [1] of -0.82. In addition, the Log kon in data set [2] turned out to be 3.69. This molecule displayed a logD in data set [3] of 2.3. In addition, the “Log kOH-” value in data set [4] is listed as 0.54.
For the molecule `O=c1oc(/C=C/c2ccccc2)nc2ccccc12`, in data set [1], the Log koff was -2.5. In data set [2], this molecule returned a Log kon of 2.59. Moreover, the logD in data set [3] was determined as 3.9. Moreover, the “Log kOH-” value in data set [4] was 1.57. The Ki in data set [5] is 8130 nM.
Consider `CCOc1nc2cc(N(C)C)ccc2c(=O)o1`, for which the Log koff in data set [1] was -4.85. For the same molecule, the Log kon in data set [2] is 3.46. In addition, the “Log kOH-” value in data set [4] is recorded as -0.1. The Ki in data set [5] was 4.9 nM.
`COC(=O)[C@H](Cc1ccc(O)cc1)Nc1nc2ccccc2c(=O)o1` displayed a Log koff in data set [1] of -3.07. For the same molecule, in data set [2], the Log kon was determined as 3.28. In data set [3], this molecule yielded a logD of 0.3. The “Log kOH-” value in data set [4] stood at 1.28. Further, the affinity in data set [5] corresponds to a Ki of 447 nM.
Regarding `COC(=O)[C@H](CC(C)C)Nc1nc2ccccc2c(=O)o1`, the Log koff in data set [1] was -3.41. The molecule further registered a Log kon in data set [2] of 3.36. The molecule also showed a logD in data set [3] of 3.2. Also, the “Log kOH-” value in data set [4] turned out to be 1.13. This molecule also had a Ki in data set [5] of 170 nM.
Regarding `CCCCN(CCCC)c1nc2ccccc2c(=O)o1`, the Log koff in data set [1] is -2.91. In data set [2], this molecule came in with a Log kon of 2.43. In addition, the “Log kOH-” value in data set [4] was -0.57. In data set [5], this molecule had a Ki of 4570 nM.
With `COC(=O)C(CC(C)C)Nc1nc2ccccc2c(=O)o1` (stereo unspecified), in data set [1], the Log koff was -2.86. Further, the Log kon in data set [2] came to 4.32. In data set [4], the “Log kOH-” value is 1.32. Further, the Ki in data set [5] is 66.1 nM.
On to `O=c1oc(NCCc2ccccc2)nc2ccccc12`, for which the Log koff in data set [1] was -2.72. For the same molecule, the Log kon in data set [2] came out at 3.05. The molecule also showed a logD in data set [3] of 3.2. Also, in data set [4], the “Log kOH-” value is on record as 1.15. In data set [5], this molecule showed a Ki of 1700 nM.
